TNAP inh no acc: TNAP (human) inhibition, acceptor-free conditions; 200,000 tested, 0.26% active; P05186; inhibition, % at 20 µM; purified TNAP, CDP-star luminescence, 30 min;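 active = tissue-nonspecific alkaline phosphatase inhibition above about 50% at 20 µM in the single-dose screen, limit read from the data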;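 also: 0% = DMSO negative control and 100% = EDTA positive control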
CHT block: human CHT choline transport inhibition | Q9GZV3 | CHT-expressing cells, membrane potential dye, choline response; stronger effect = lower value | B-score at 10 µM | 310,000 tested, 0.86% active | AID 488975;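 active = B-score over 3 SD under the library average, and starting fluorescence ratio not unusually high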;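 also: choline stimulus applied at its EC90 after an EC20 pre-addition; B-score computed on integrated fluorescence ratio after choline addition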
CHT allo act: human CHT allosteric activation; AID 488977; Q9GZV3; 310,000 tested, 0.49% active; B-score at 10 µM; CHT-expressing cells, membrane potential dye, choline EC20; stronger effect = higher value; LV-AA mutant CHT in HEK293 cells;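 active = initial fluorescence not abnormally high and integrated response B-score, plate-corrected, over 3 SD above library mean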
TNAP act hiacc: TNAP (human) activation, high acceptor; P05186; purified TNAP, CDP-star luminescence, 1 M DEA, 30 min; stronger effect = higher value; 0 = EDTA background, 1 = DMSO-only activity; activation factor at 20 µM; 200,000 tested, under 10 active; AID 1136;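 active = activation factor at least 2 at 20 µM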
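system = human TNAP | amount = enzyme diluted 1/800 final | reagent = 100 µM CDP-star substrate | signal = luminescent substrate turnover signal | dosing = one dose, 20 µM | benchmarks = EDTA negative control, DMSO positive control | measure = activation factor | timing = 30 min reaction, room temperature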
ABCB6 inh 2: human ABCB6 transporter inhibition. fluorescence ratio to DMSO, % at 10 µM. Q9NP58. 360,000 tested, 0.19% active. K562-ABCB6 porphyrin accumulation, flow cytometry, 1 h; stronger effect = lower value. AID 602162;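 active = fluorescence ratio to DMSO below 75%, the collection mean minus 3 SD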;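 also: signal is porphyrin accumulated inside mitochondria; 100% equals median channel fluorescence of DMSO control wells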
TNAP inh hiacc: TNAP (human) inhibition, high acceptor | 200,000 tested, 0.03% active | P05186 | AID 1135 | purified TNAP, CDP-star luminescence, 1 M DEA | inhibition, % at 20 µM;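 active = over 50% inhibition of tissue-nonspecific alkaline phosphatase at 20 µM in the single-dose screen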;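 also: plate controls were DMSO wells for no effect and EDTA-quenched wells as full inhibition for full effect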
CHT inh conf: confirmation of human choline transporter CHT inhibitors. CHT activity remaining % of control (stronger effect = lower value), % at 10 µM. shares compounds with CHT block. AID 493221. 2,400 tested, 70% active. CHT-expressing cells, choline membrane potential dye; LV-to-AA substituted CHT, HEK293 cells;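 active = choline transporter activity left, mean of duplicates at 10 µM, below buffer-only control mean minus 3 SD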;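 also: depolarization triggered by choline at its EC90 following an EC20 pre-addition; 0% = hemicholinium-3 full block and 100% = buffer-only control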
HEK293 MPD ctr: activity in parental HEK293 cells lacking CHT | 2,400 tested, 4% active | membrane potential ratio readout (active if shifted either direction beyond buffer ±3SD; no single direction) at 10 µM | shares compounds with CHT block | AID 493222 | membrane potential dye, choline response; active = decrease or increase beyond buffer ±3SD;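 also: parental cells lack the transporter so any hit is non-specific; ratio is peak minus trough fluorescence over baseline after EC90 choline challenge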
Active calls of the source: *; i = inactive; . = no result given. An excerpt weighted towards active compounds, which were near 1.4% of everything screened.

SMILES	TNAP inh no acc	CHT block	CHT allo act	TNAP act hiacc	ABCB6 inh 2	TNAP inh hiacc	CHT inh conf	HEK293 MPD ctr
Cc1cc(C)nc(SCc2cc(=O)c(OC(=O)c3ccco3)co2)n1	-3	-6.1*	i	1	101	-4	17%*	i
c1ccc(C[C@H]2CN=C(Nc3ccccc3)N2CCC2CCCC2)cc1	.	-6.8*	i	.	87	.	56%*	i
CCCCCn1c(=O)[nH]c2cc(C(=O)NCCCN3CCCCC3CC)ccc2c1=O (configuration not stated)	.	-6*	i	.	98	.	41%*	i
O=S(=O)(c1ccc(F)c(F)c1)N1CCN(CCc2ccccc2)CC1	.	-6.8*	i	.	101	.	54%*	i
CCCCC[C@H](O)/C=C/[C@H]1C=CC(=O)[C@@H]1C/C=C\CCCC(=O)O	-10	.	.	1	.	-4	.	.
COc1cc(/C=C2\S/C(=N/S(=O)(=O)c3ccccc3)NC2=O)c([N+](=O)[O-])cc1OC	0	-8.2*	i	0.9	100	8	53%*	i
O=C(O)c1ccc2c(c1)N(Cc1ccc(F)cc1)C(=O)c1ccccc1S2	3	-5.2*	i	1	93	3	64%*	i
CC(C)n1c(-c2ccccc2F)n[nH]c1=S	69*	i	i	1	83	3	.	.
O=C(NCc1cccs1)c1csc(COCCO)n1	.	.	.	.	98	.	.	.
Cc1ccc(C(=O)C[n+]2cccc3ccccc32)cc1	-5	-6.5*	i	1	716	-4	29%*	i
CCn1cnc2cc(NCc3ccc(Cl)cc3)ccc21	.	i	i	.	96	.	.	.
CN(C)c1ccc(/C=C/c2ccncc2)cc1	-5	.	.	1	161	-4	.	.
CCc1ccc(Cn2ncc3c(C(=O)O)cc(C)nc32)cc1	.	.	.	.	93	.	.	.
COC(=O)c1ccccc1NC(=O)CSc1nc2cccnc2n1C	-10	-5.9*	i	1	101	-4	i	i
Cc1cccc(OCC(O)Cn2c(=N)n(Cc3ccccc3)c3ccccc32)c1 (configuration not stated)	.	-12*	i	.	100	.	57%*	i
Cc1cccc(-n2cc(CN3CCN(Cc4nccn4C)CC3)c(-c3cccc(F)c3)n2)c1	-4	-9.7*	i	1.1	102	-6	20%*	i
CC1CCCN(c2c([N+](=O)[O-])c(=O)oc3ccccc23)C1 (configuration not stated)	-12	i	i	1	114	-3	.	.
Cc1[nH]c(=O)[nH]c(=O)c1S(=O)(=O)N(CC(C)C)CC(C)C	-6	i	i	1	90	0	.	.
Cc1ccc(OCCOC(=O)c2c(-c3ccccc3)noc2C)cc1	.	-5*	i	.	95	.	i	i
CCC(C(=O)NC1CCCC1)N(Cc1ccco1)C(=O)CNS(=O)(=O)c1ccccc1 (configuration not stated)	.	i	i	.	95	.	.	.
C[C@@H]1CC=C[C@H]2[C@H]1C(=O)N(Cc1ccccc1)[C@H]2c1ccc2ccccc2c1	.	i	i	.	99	.	.	.
Cc1ccc(C(=O)NC(C)c2ccc(F)cc2)cc1 (configuration not stated)	1	i	i	1	97	-1	.	.
COc1cccc(C(O)c2nc(-c3ccc(F)c(Cl)c3)cs2)c1 (configuration not stated)	.	.	.	.	92	.	.	.
COP(=O)(OC)C(NC(=O)Nc1ccccc1)c1ccccc1 (configuration not stated)	.	i	i	.	87	.	.	.
CC(C)=C(C#N)c1nc2ccccc2s1	-13	i	i	1	117	-2	.	.
SMILES	TNAP inh no acc	CHT block	CHT allo act	TNAP act hiacc	ABCB6 inh 2	TNAP inh hiacc	CHT inh conf	HEK293 MPD ctr
Cn1nccc1C(=O)Nc1nnc(C2CC2)s1	.	i	i	.	107	.	.	.
CC1CCCC(NC(=O)c2ccc(CNc3c(N4CCCC4)c(=O)c3=O)cc2)C1C (configuration not stated)	-13	-13*	i	1	88	4	0.2%*	i
COc1ccccc1OCCCOc1ccc(/C=C2\SC(=O)NC2=O)cc1OC	.	i	i	.	101	.	.	.
C[C@H]1NS(=O)(=O)c2ccc(Br)cc2O[C@H]1c1ccccc1	.	.	.	.	103	.	.	.
COc1ccc(N2CCN(c3nc(NCCO)nc(N4CCOCC4)n3)CC2)cc1	-9	-6.1*	i	1	101	-3	i	i
CCN1CCn2c3c(c4cccc(C)c42)CCCC31 (configuration not stated)	.	-11*	i	.	99	.	36%*	i
CC1=NOC(=O)/C1=C/c1ccc(O)c(Br)c1	.	-9.6*	i	.	95	.	21%*	i
COC(=O)CCCCCCCCCC[N+]1(C)CCCCC1	-18	-5.1*	i	1.1	96	-5	42%*	i
COC(=O)CN1C(=O)COc2ccc(S(=O)(=O)NCc3ccc(Cl)cc3)cc21	.	-6.1*	i	.	104	.	i	i
N#C/C(=N\Nc1ccccc1Cl)C(=O)c1ccccc1	-1	i	i	0.9	95	5	.	.
O=C(CN1CCCCC1)NNc1nc(-c2ccccc2)c2cc(Br)ccc2n1	.	i	i	.	99	.	.	.
CCCCCc1ccc(CC(=O)Nn2c(C)nc3ccccc3c2=O)cc1	-10	i	i	1	98	-1	.	.
Cc1ccc(CNC(=O)Cn2nnc3ccccc3c2=O)cc1	5	i	i	1	99	-5	.	.
Cc1cc2c(SCC(=O)NC3CCCC3)ncnc2s1	.	i	i	.	101	.	.	.
C=CCn1c(CSc2nc3ccccc3s2)nnc1SCC(=O)NCc1cccnc1	-7	i	i	1	91	-4	.	.
Cn1c(SCc2nc3ccccc3s2)nnc1-c1cccs1	-9	-5.1*	i	1	112	-3	56%*	i
Cc1ccc(-c2nc3ncccc3o2)cc1NC(=O)c1ccccc1	.	-6.7*	i	.	95	.	i	i
CC1CCCN(CCCNC(=O)c2nn(C)c3c2CSc2ccccc2-3)C1 (configuration not stated)	.	-6.2*	i	.	98	.	23%*	i
CCc1nnc(NS(=O)(=O)c2ccc(NC(=O)/C=C/c3ccccc3Cl)cc2)s1	-6	-5.6*	i	1	95	-4	51%*	i

Bioassay records from PubChem.
